These results are taken from ChEMBL document CHEMBL1157416, “Novel open-chain cytochalsins from the marine-derived fungus Spicaria elegans” (J Nat Prod, 2008).

Type in all cases: functional, cell-based
In one experiment the test system is Bel-7402. Kind of experiment: Cytotoxicity against human BEL-7402 cells after 72 hrs by MTT assay. Conditions: Bel-7402, 72 h. The procedure, abridged: (§1)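 Cells grown in RPMI-1640 with 10% FBS, 5% CO2/95% air, 37 °C; plated at 5 × 10^4 cells/mL, preincubated 24 h, then compounds added in DMSO at several concentrations for 72 h. MTT (5 mg/mL) added for 4 h, medium replaced by DMSO to dissolve formazan, absorbance read at 570 nm; IC50 values reported.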

Another experiment has as its system A549. Kind of experiment: Cytotoxicity against human A549 cells after 72 hrs by MTT assay. Particulars: A549, 72 h. The procedure, abridged:
as §1
In general terms: Tetrazolium dyes change colour on reduction, which living cells bring about.

For another experiment, the system named is P388. Kind of experiment: Cytotoxicity against mouse P388 cells after 72 hrs by MTT assay. Particulars: P388, 72 h. The procedure, abridged:
as §1

In another experiment the test system is HL-60. Kind of experiment: Cytotoxicity against human HL60 cells after 72 hrs by MTT assay. Particulars: HL-60, 72 h. The procedure, abridged:
as §1

For `C/C1=C/CC(=O)O[C@@]23C(=O)N[C@@H](Cc4ccc(O)cc4)[C@@H]2[C@H](C)[C@@]2(C)O[C@H]2[C@@H]3/C=C/C[C@H](C)C1=O`, the IC50 amounted to 94 µM in the experiment with Bel-7402, 96 µM with A549, 79 µM in the experiment with P388 and 66 µM in the experiment with HL-60.

In the case of `C=C1[C@@H](C)[C@H]2[C@H](Cc3ccccc3)NC(=O)[C@@]2(O)[C@@H](/C=C/C[C@H](C)[C@@H](O)[C@@H](C)O)[C@@H]1O` [CYTOCHALASIN Z10], the IC50 in the experiment on Bel-7402 was more than 100 µM; in the experiment with A549 it was 9.6 µM; in the experiment with P388 it was more than 100 µM; in the experiment with HL-60, 69 µM.

Regarding `C=C1[C@@H](C)[C@H]2[C@H](Cc3ccccc3)NC(=O)[C@@]2(O)[C@@H](/C=C/C[C@H](C)C(=O)[C@H](C)O)[C@@H]1O` [CYTOCHALASIN Z11], the concentration for half-maximal inhibition (IC50) in the experiment on Bel-7402 was more than 100 µM; with A549, 4.3 µM; with P388, 69 µM; in the experiment with HL-60, 45 µM.

In the case of `CC1=C(C)[C@H]2[C@H](Cc3ccccc3)NC(=O)[C@@]2(O)[C@@H](/C=C/C[C@H](C)[C@@H](O)[C@@H](C)O)[C@@H]1O` [CYTOCHALASIN Z12], the IC50 was more than 100 µM in the experiment with Bel-7402, 92 µM in the experiment with A549, more than 100 µM with P388 and 89 µM in the experiment with HL-60.

Take `CC1=C(C)[C@H]2[C@H](Cc3ccccc3)NC(=O)[C@@]2(O)[C@@H](/C=C/C[C@H](C)C(=O)[C@H](C)O)[C@@H]1O` [CYTOCHALASIN Z13]: the IC50 in the experiment with Bel-7402 was 88 µM; with A549, 76 µM; in the experiment with P388, 67 µM; in the experiment with HL-60 it was 80 µM.

For the compound `CC(=O)[C@@H](O)[C@@H](C)C/C=C/[C@H]1[C@H](O)C(C)=C(C)[C@H]2[C@H](Cc3ccccc3)NC(=O)[C@@]12O` [CYTOCHALASIN Z14], the half-maximal inhibitory concentration (IC50) with Bel-7402, in the experiment on A549, in the experiment on P388 and with HL-60 was more than 100 µM each time.

`CC(=O)[C@H](O)[C@@H](C)C/C=C/[C@H]1[C@H](O)C(C)=C(C)[C@H]2[C@H](Cc3ccccc3)NC(=O)[C@@]12O` [CYTOCHALASIN Z15]: the 50% inhibitory concentration (IC50) in the experiment with Bel-7402, in the experiment on A549, in the experiment on P388 and in the experiment with HL-60 was more than 100 µM throughout.

A word on the IC50: it is the concentration that inhibits the measured activity by half. Higher therefore signals a need for much substance.
